Reference: ChEMBL document CHEMBL5715948, “Tubastatin, a selective histone deacetylase 6 inhibitor shows anti-inflammatory and anti-rheumatic effects” (Int Immunopharmacol, 2013)
Activity calls are given as the source filed them. The calls are words filed in the database; no cut-off is given here.

Columns and labels:
RAW264.7 [1] = assay: Inhibition of LPS-stimulated NO production in mouse RAW264.7 cells at 10 uM pre-incubated for 24 hrs before LPS-stimulation and measured after 24 hrs post LPS challenge by Griess assay; type: functional; conditions: time 48 hrs
Method in brief: (§1)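 RAW 264.7 cells (1 million) in 24-well plates, 24 h settle, compound 24 h, then LPS 100 ng/ml for 24 h. Medium nitrite measured with Griess reagent (1% sulfanilamide, 0.1% naphthylethylenediamine in 2.5% phosphoric acid), 10 min room temperature, absorbance 570 nm, quantified against sodium nitrite standard curve; mean ± SD, n = 3.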

Rattus norvegicus [2] = assay: Antiinflammatory activity in Wistar rat assessed as inhibition of FCA-induced paw inflammation at 1 mg/kg/day, […] measured 24 hrs after FCA challenge relative to control; type: functional; conditions: route po
Method in brief: (§2)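 Male Wistar rats (200–225 g) randomized by paw volume, n = 6. Test agent i.p. daily for 5 days or reference oral on day 5; 1 h after dosing on day 5, 100 μg M. tuberculosis in 50 μl IFA injected sub-plantar into both hind paws. Paw volume plethysmometry at 2, 6, 24 h; % inhibition versus vehicle disease control.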

[3] = Toxicity in DBA1 mouse semi-therapeutic collagen induced arthritis model assessed as thymus weight at 0.1 mg/kg/day, po QD dosed during day 21 to day 36 post immunization (reference value: 12.20 +/- 1.5 mg); type: organism-based; conditions: in vivo, 384 h, time 16 day
Rattus norvegicus [4] = assay: Antiinflammatory activity in Wistar rat assessed as inhibition of FCA-induced paw inflammation at 1 mg/kg/day, po […] measured 6 hrs after FCA challenge relative to control; type: functional; method in brief: as §2
Mus musculus [5] = assay: (§3) Anti-rheumatic activity in DBA1 mouse semi-therapeutic collagen induced arthritis model assessed as inhibition of histopathological changes (cartilage erosion, synovial hyperplasia and inflammation) at 0.1 mg/kg/day, po QD dosed during day 21 to day 36 post immunization by hematoxylin and eosin staining based analysis; type: functional; conditions: DBA1, 384 h, time 16 day
Method in brief: (§4)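 Histopathology in collagen II/CFA-immunized DBA1 mice (day 21 boost, day 28 LPS i.p.), treated day 21–36, n = 6. Right fore and hind paws taken at sacrifice on day 37, paraffin-embedded, sectioned, H&E-stained and scored for cartilage erosion, synovial hyperplasia, pannus and cell infiltration.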

Mus musculus [6] = assay: Anti-rheumatic activity in DBA1 mouse semi-therapeutic collagen induced arthritis model assessed as mild cartilaginous change like proteoglycan loss at 0.1 mg/kg/day, po QD dosed during day 21 to day 36 post immunization by Safranin O staining analysis; type: functional, organism-based; conditions: time 16.0 day
Method in brief: (§5)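 Right fore and hind paws from collagen-induced arthritic DBA1 mice (treated day 21–36, sacrificed day 37) paraffin-sectioned and stained with Safranin O to detect proteoglycan/glycosaminoglycan loss in articular cartilage.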

[7] = Toxicity in DBA1 mouse semi-therapeutic collagen induced arthritis model assessed as spleen weight at 0.1 mg/kg/day, po QD dosed during day 21 to day 36 post immunization (reference value: 226.4 +/- 11.03 mg); type: organism-based; conditions: in vivo, 384 h, time 16 day
Mus musculus [8] = assay: Anti-rheumatic activity in DBA1 mouse semi-therapeutic collagen induced arthritis model assessed as inhibition of clinical arthritic scores at 0.1 mg/kg/day, po QD dosed during day 21 to day 36 post immunization by hematoxylin and eosin staining based analysis; type: functional; conditions: DBA1, 384 h, time 16 day
Method in brief: (§6)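 Collagen-induced arthritis in female DBA1 mice: collagen II/CFA intradermal at tail base day 0, collagen/IFA boost day 21, LPS 50 μg i.p. day 28; once-daily dosing day 21 to 36, six per group. Arthritic clinical scores followed daily from day 28 to 37; mean ± SEM versus vehicle-treated disease control.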

[9] = Toxicity in DBA1 mouse semi-therapeutic collagen induced arthritis model assessed as change in body weight at 0.1 mg/kg/day, po QD dosed during day 21 to day 36 post immunization (reference value: -25.03 +/- 5.22%); type: organism-based; conditions: in vivo, 384 h, time 16 day
Mus musculus [10] = assay: Anti-rheumatic activity in DBA1 mouse semi-therapeutic collagen induced arthritis model assessed as inhibition of IL6 level in paw tissues at 0.1 mg/kg/day, po QD dosed during day 21 to day 36 post immunization by ELISA analysis; type: functional; conditions: 384 h, time 16 day
Method in brief: (§7)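 Female DBA1 mice (6–8 weeks) immunized intradermally at tail base on day 0 with bovine type II collagen in CFA, boosted day 21 with collagen in IFA, LPS 50 μg i.p. day 28; dosed day 21–36 (n = 6/group). Day 37 left paws frozen, pulverized in liquid nitrogen, homogenized in T-PER, spun 500 g 10 min 4 °C; supernatant IL-6 by ELISA, normalized per mg protein.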

Rattus norvegicus [11] = assay: Antiinflammatory activity in Wistar rat assessed as inhibition of FCA-induced paw inflammation at 1 mg/kg/day, po […] measured 2 hrs after FCA challenge relative to control; type: functional; method in brief: as §2
Rattus norvegicus [12] = assay: Antiinflammatory activity in Wistar rat assessed as inhibition of FCA-induced paw inflammation at 30 mg/kg/day, ip for 5 days measured 2 hrs after FCA challenge relative to control; type: functional; conditions: 120 h, time 5 day; method in brief: as §2
THP-1 [13] = assay: Inhibition of LPS-stimulated TNFalpha production in PMA-activated human THP-1 cells pre-incubated for 24 hrs before LPS-stimulation and measured after 4 hrs post LPS challenge by ELISA; type: functional, cell-based; conditions: time 28.0 hrs
Method in brief: (§8)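 THP-1 cells, 10,000/well, differentiated with 32 nM PMA for 24 h, medium replaced and rested 24 h, then compound 24 h before LPS: 10 ng/ml for 4 h (TNF-α) or 100 ng/ml for 8 h (IL-6). Conditioned medium assayed by human ELISA at 450 nm; mean ± SD, n = 3; IC50 from dose–response.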

THP-1 [14] = assay: Cytotoxicity in human THP-1 cells at 100 to 100000 nM incubated for 24 hrs by SRB assay; type: toxicity, cell-based; conditions: thp-1, 24 h, 100 µM, dose 100-100000 nM
Method in brief: (§9)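 RAW 264.7 (DMEM) or THP-1 (RPMI-1640) cells, 10% FBS, seeded 10,000/well and exposed 24 h to compound in DMSO over 100–100000 nM. SRB staining, absorbance 530 nm; % survival relative to untreated cells, mean ± SD, n = 3.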

[15] = Toxicity in DBA1 mouse semi-therapeutic collagen induced arthritis model assessed as thymus weight at 30 mg/kg/day, ip QD dosed during day 21 to day 36 post immunization (reference value: 12.20 +/- 1.5 mg); type: organism-based; conditions: in vivo, 384 h, time 16 day
Rattus norvegicus [16] = assay: Antiinflammatory activity in Wistar rat assessed as inhibition of FCA-induced paw inflammation at 30 mg/kg/day, ip for 5 days and measured 6 hrs after FCA challenge relative to control; type: functional; conditions: 120 h, time 5 day; method in brief: as §2
[17] = Toxicity in DBA1 mouse semi-therapeutic collagen induced arthritis model assessed as spleen weight at 30 mg/kg/day, ip QD dosed during day 21 to day 36 post immunization (reference value: 226.4 +/- 11.03 mg); type: organism-based; conditions: in vivo, 384 h, time 16 day
RAW264.7 [18] = assay: Cytotoxicity in mouse RAW264.7 cells at 100 to 100000 nM incubated for 24 hrs by SRB assay; type: toxicity, cell-based; conditions: raw264.7, 24 h, 100 µM, dose 100-100000 nM; method in brief: as §9
Rattus norvegicus [19] = assay: Antiinflammatory activity in Wistar rat assessed as inhibition of FCA-induced paw inflammation at 30 mg/kg/day, ip for 5 days and measured 24 hrs after FCA challenge relative to control; type: functional; conditions: 120 h, time 5 day; method in brief: as §2
Mus musculus [20] = assay: Anti-rheumatic activity in DBA1 mouse semi-therapeutic collagen induced arthritis model assessed as mild cartilaginous change like proteoglycan loss at 30 mg/kg/day, ip QD dosed during day 21 to day 36 post immunization by Safranin O staining analysis; type: functional, organism-based; conditions: time 16.0 day; method in brief: as §5
Mus musculus [21] = assay: as §3, with “at 30” for “at 0.1”, “mg/kg/day, ip” for “mg/kg/day, po”; type: functional; conditions: DBA1, 384 h, time 16 day; method in brief: as §4
THP-1 [22] = assay: Inhibition of LPS-stimulated IL6 production in PMA-activated human THP-1 cells pre-incubated for 24 hrs before LPS-stimulation and measured after 8 hrs post LPS challenge by ELISA; type: functional, cell-based; conditions: time 32.0 hrs; method in brief: as §8
Mus musculus [23] = assay: Anti-rheumatic activity in DBA1 mouse semi-therapeutic collagen induced arthritis model assessed as inhibition of clinical arthritic scores at 30 mg/kg/day, ip QD dosed during day 21 to day 36 post immunization by hematoxylin and eosin staining based analysis; type: functional; conditions: DBA1, 384 h, time 16 day; method in brief: as §6
[24] = Toxicity in DBA1 mouse semi-therapeutic collagen induced arthritis model assessed as change in body weight at 30 mg/kg/day, ip QD dosed during day 21 to day 36 post immunization (reference value: -25.03 +/- 5.22%); type: organism-based; conditions: in vivo, 384 h, time 16 day
RAW264.7 [25] = assay: Inhibition of LPS-stimulated NO production in mouse RAW264.7 cells pre-incubated for 24 hrs before LPS-stimulation and measured after 24 hrs post LPS challenge by Griess assay; type: functional, cell-based; conditions: time 48.0 hrs; method in brief: as §1
Mus musculus [26] = assay: Anti-rheumatic activity in DBA1 mouse semi-therapeutic collagen induced arthritis model assessed as inhibition of IL6 level in paw tissues at 30 mg/kg/day, ip QD dosed during day 21 to day 36 post immunization by ELISA analysis; type: functional; conditions: 384 h, time 16 day; method in brief: as §7

C[C@@H]1C[C@H]2[C@@H]3CCC4=CC(=O)C=C[C@]4(C)[C@@]3(F)[C@@H](O)C[C@]2(C)[C@@]1(O)C(=O)CO [DEXAMETHASONE]
inhibition at 10 µM (RAW264.7 [1]): 36% | inhibition in vivo at 1 mg/kg/day (Rattus norvegicus [2]): 49.5% | Activity [3]: 6.5 mg | inhibition in vivo at 1 mg/kg/day (Rattus norvegicus [4]): 90.5% | inhibition in vivo at 0.1 mg/kg/day (Mus musculus [5]): 100% | Activity (Mus musculus [6]): Active | Activity [7]: 52.5 mg | inhibition in vivo at 0.1 mg/kg/day (Mus musculus [8]): 92% | Activity [9]: -13.9% | inhibition in vivo at 0.1 mg/kg/day (Mus musculus [10]): 66% | inhibition in vivo at 1 mg/kg/day (Rattus norvegicus [11]): 65.4%

CN1CCc2c(c3ccccc3n2Cc2ccc(C(=O)NO)cc2)C1 [TUBASTATIN A]
inhibition at 10 µM (RAW264.7 [1]): 66% | inhibition in vivo at 30 mg/kg/day (Rattus norvegicus [12]): 71.9% | inhibition (THP-1 [13]): Dose-Dependent Effect | Activity (THP-1 [14]): Non-Toxic | Activity [15]: 17.5 mg | inhibition in vivo at 30 mg/kg/day (Rattus norvegicus [16]): 40.3% | Activity [17]: 182 mg | Activity (RAW264.7 [18]): Non-Toxic | inhibition in vivo at 30 mg/kg/day (Rattus norvegicus [19]): 38.6% | Activity (Mus musculus [20]): Active | inhibition in vivo at 30 mg/kg/day (Mus musculus [21]): 71% | inhibition (THP-1 [22]): Dose-Dependent Effect | inhibition in vivo at 30 mg/kg/day (Mus musculus [23]): 73% | Activity [24]: -1.07% | inhibition (RAW264.7 [25]): Dose-Dependent Effect | inhibition in vivo at 30 mg/kg/day (Mus musculus [26]): 59%
